The text below walks through data of ChEMBL document CHEMBL4651341, “The discovery of a novel series of compounds with single-dose efficacy against juvenile and adult Schistosoma species” (PLoS Negl Trop Dis, 2021).

SMILES strings stand for the structures.

In this experiment the test system is Schistosoma mansoni. Nature of the experiment: Concentration required to kill 50% of 21 day old worms 5 days after drug treatment. The class given is functional, organism-based. The following applies: Puerto Rican, 120 h. In outline:
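Juvenile S. mansoni (Puerto Rican strain) were perfused from CD1 mice 3 weeks post-infection and washed. They were cultured 6–8 per well in 200 µL DMEM with 2 mM glutamine, penicillin/streptomycin and 10% FCS at 37 °C, 5% CO2. Viability of individual worms was scored on day 5 after dosing (120 h).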
With `CC(C)Oc1cccc(-c2cn3c(-c4cccc(CO)c4)cnc3cn2)c1`, the EC50 (in general, the concentration needed to bring the measured effect to its halfway point) was over 25 µM.
The figure for `COc1ccc(-c2nnc3ccc(-c4cccc(F)c4)cn23)cc1OC` is over 25 µM; for `CC(C)c1cccc(-c2ccc3nnc(-c4cccnc4)n3c2)c1` it is over 25 µM; for `COc1ccc(-c2cnc3cnc(-c4cccc(F)c4)cn23)cc1` it is over 25 µM.
Under `COc1ccc(-c2cnc3cnc(-c4ccc(OC)nc4)cn23)cc1` stands over 25 µM; under `Cc1nnc2ccc(-c3cccc(C(C)C)c3)cn12`, over 25 µM; under `COc1ccc(-c2nnc3ccc(-c4cnn(CCN5CCOCC5)c4)cn23)cc1OC`, over 25 µM.
`COCc1cccc(-c2nnc3ccc(-c4cccc(OC(C)C)c4)cn23)c1` registered an EC50 of over 25 µM.
Under `CC(C)c1cccc(-c2ccc3nnc(-c4cn[nH]c4)n3c2)c1` stands over 25 µM.
The figure for `COc1ccc(-c2nnc3ccc(-c4cccc(OC(C)C)c4)cn23)c(OC)c1` is over 25 µM.
The figure for `CC(C)Oc1cccc(-c2ccc3nnc(-c4ccnc(C(F)(F)F)c4)n3c2)c1` is over 25 µM; for `CNC(=O)c1cccc(-c2ccc3nnc(-c4ccc(OC)c(OC)c4)n3c2)c1` it is over 25 µM.
In the case of `COc1ccc(-c2nnc3ccc(-c4cccc(CN)c4)cn23)cc1OC`, the EC50 is over 25 µM.
The molecule `COc1ccc(-c2nnc3ccc(-c4cccc(C#N)c4)cn23)cc1OC` returned an EC50 of over 25 µM.
The figure for `COc1ccc(-c2nnc3ccc(-c4cccc(S(=O)(=O)N5CCOCC5)c4)cn23)cc1OC` is over 25 µM; for `COc1cc(-c2cnc3cnc(-c4cccc(OC(C)C)c4)cn23)ccn1` it is over 25 µM.
As to `COc1ccc(-c2nnc3ccc(-c4ccc5c(c4)OCCO5)cn23)cc1OC`, the EC50 is over 25 µM.
Under `CC(C)Oc1cccc(-c2ccc3nnc(-c4ccc5c(c4)CCO5)n3c2)c1` stands over 25 µM; under `COc1ccc(-c2nnc3ccc(-c4c(OC)cccc4OC)cn23)cc1OC`, over 25 µM; under `COc1ccc(-c2cnc3cnc(-c4cnn(CCN5CCOCC5)c4)cn23)c(C)c1`, over 25 µM.
The figure for `Cc1cnc2cnc(-c3cccc(OC(C)C)c3)cn12` is over 25 µM.
Under `CNC(=O)c1cccc(-c2cn3c(-c4ccc(OC)cc4)cnc3cn2)c1` stands over 25 µM; under `COc1ccc(-c2nnc3ccc(-c4cccc(Cl)c4)cn23)cc1OC`, over 25 µM.
`COc1ccc(-c2cnc3cnc(-c4ccnc(C(F)(F)F)c4)cn23)cc1` gave an EC50 of over 25 µM.
Under `COc1cccc(-c2ccc3nnc(-c4ccc(OC)c(OC)c4)n3c2)n1` stands over 25 µM.
The figure for `COc1ccc(-c2nnc3ccc(-c4ccc5c(c4)CCO5)cn23)cc1OC` is over 25 µM; for `CC(C)Oc1cccc(-c2cn3c(-c4cncnc4)cnc3cn2)c1` it is over 25 µM; for `CC(C)c1cccc(-c2ccc3nnc(-c4ccnc(C(F)(F)F)c4)n3c2)c1` it is over 25 µM.
Under `COc1cc(-c2nnc3ccc(-c4cccc(OC(C)C)c4)cn23)ccn1` stands over 25 µM; under `COc1ncc(-c2ccc3nnc(-c4ccc(OC)c(OC)c4)n3c2)cn1`, over 25 µM.
`Cc1ccc(-c2cnc3cnc(-c4cccc(OC(C)C)c4)cn23)cn1` gave an EC50 of over 25 µM.
The figure for `CC(C)c1cccc(-c2ccc3nnc(-c4ccc(CN)cc4)n3c2)c1` is over 25 µM.
`CC(C)Oc1cccc(-c2cn3c(-c4ccc5cn[nH]c5c4)cnc3cn2)c1` returned an EC50 of over 25 µM.
The molecule `CC(C)c1cccc(-c2ccc3nnc(-c4cnn(C)c4)n3c2)c1` showed an EC50 of over 25 µM.
For `COc1ccc(-c2nnc3ccc(-c4ccc(O)nc4)cn23)cc1OC`, the concentration giving a half-maximal response (EC50) is over 25 µM.
The figure for `COc1ccc(-c2cnc3cnc(-c4ccc5c(c4)OCCO5)cn23)cc1` is over 25 µM; for `COc1ccc(-c2cnc3cnc(-c4cccc(S(=O)(=O)N5CCOCC5)c4)cn23)cc1` it is over 25 µM; for `COc1ccc(-c2nnc3ccc(-c4cccc(N)c4)cn23)cc1OC` it is over 25 µM.
The figure for `COc1ccc(-c2cnc3cnc(-c4cccc(OC(C)C)c4)cn23)cn1` is 24.2 µM.
Under `COc1cccc(-c2nnc3ccc(-c4cccc(C(C)C)c4)cn23)n1` stands 12.4 µM; under `CC(C)Oc1cccc(-c2cn3c(-c4cn[nH]c4)cnc3cn2)c1`, over 25 µM.
For `COc1ccc(-c2nnc3ccc(-c4cnc5[nH]ncc5c4)cn23)cc1OC`, the EC50 is over 25 µM.
The figure for `COc1ccc(-c2nnc3ccc(-c4cn[nH]c4)cn23)cc1OC` is over 25 µM.
The figure for `CC(C)Oc1cccc(-c2cn3c(-c4ccnn4C)cnc3cn2)c1` is over 25 µM.
The figure for `COc1ccc(-c2nnc3ccc(-c4ccccn4)cn23)cc1OC` is over 25 µM; for `COc1ccc(-c2nnc3ccc(-c4ccc(C)nc4)cn23)cc1OC` it is over 25 µM.
The molecule `COc1ccc(-c2nnc3ccc(-c4ccnc(C(F)(F)F)c4)cn23)cc1OC` displayed an EC50 of over 25 µM.
Under `CC(C)c1cccc(-c2ccc3nnc(-c4ccc(N)cc4)n3c2)c1` stands over 25 µM; under `COc1cccc(OC)c1-c1nnc2ccc(-c3cccc(OC(C)C)c3)cn12`, over 25 µM.
The molecule `CC(C)c1cccc(-c2ccc3nnc(-c4ccc(S(N)(=O)=O)cc4)n3c2)c1` returned an EC50 of over 25 µM.
In turn, `COc1cc(-c2ccc3nnc(-c4ccc(OC)c(OC)c4)n3c2)ccn1` returned an EC50 of over 25 µM.
Under `CC(C)c1cccc(-c2ccc3nnc(-c4ccc5cn[nH]c5c4)n3c2)c1` stands over 25 µM; under `CC(C)Oc1cccc(-c2ccc3nnc(-c4ccc5c(c4)ncn5C)n3c2)c1`, 25 µM.
The figure for `COc1ccc(-c2ccc3nnc(-c4ccc(OC)c(OC)c4)n3c2)cn1` is over 25 µM; for `CC(C)c1cccc(-c2ccc3nnc(-c4cccc(CO)c4)n3c2)c1` it is over 25 µM; for `CC(C)Oc1cccc(-c2cn3c(-c4ccc(CN)cc4)cnc3cn2)c1` it is 24.2 µM.
`COc1ccc(-c2nnc3ccc(-c4cccc(OC(C)C)c4)cn23)cc1` yielded a half-maximal effective concentration (EC50) of over 25 µM.
The figure for `COc1ccc(-c2cnc3cnc(-c4cccc(CN)c4)cn23)cc1` is over 25 µM; for `Cc1ccc(-c2nnc3ccc(-c4cccc(OC(C)C)c4)cn23)cn1` it is over 25 µM.
Under `COc1ccc(-c2cnc3cnc(-c4cccc(CO)c4)cn23)cc1` stands over 25 µM; under `CC(C)c1cccc(-c2ccc3nnc(-c4ccc5[nH]ncc5c4)n3c2)c1`, over 25 µM.
Under `CC(C)Oc1cccc(-c2ccc3nnc(-c4cccc(C#N)c4)n3c2)c1` stands over 25 µM.
`COc1ncc(-c2cnc3cnc(-c4cccc(OC(C)C)c4)cn23)cn1` gave an EC50 of over 25 µM.
On to `CC(C)c1cccc(-c2ccc3nnc(-c4ccncc4)n3c2)c1`, for which the 50% effective concentration (EC50) was over 25 µM.
The figure for `CC(C)Oc1cccc(-c2cn3c(-c4cnn(C)c4)cnc3cn2)c1` is over 25 µM.
In the case of `COc1ccc(-c2nnc3ccc(-c4ccc5[nH]ncc5c4)cn23)cc1OC`, the concentration giving a half-maximal response (EC50) was over 25 µM.
Under `COc1ccc(-c2nnc3ccc(-c4ccc5c(cnn5C)c4)cn23)cc1OC` stands over 25 µM; under `COc1ccc(-c2nnc3ccc(-c4cccc(OC(C)C)c4)cn23)cc1OC`, over 25 µM; under `CC(C)c1cccc(-c2ccc3nnc(-c4ccccn4)n3c2)c1`, 14 µM.
Consider `CC(C)c1cccc(-c2ccc3nnc(-c4ccnn4C)n3c2)c1`, for which the EC50 was over 25 µM.
Under `COc1cccc(-c2ccc3nnc(-c4ccc(OC)c(OC)c4)n3c2)c1` stands over 25 µM; under `COc1cccc(-c2cn3c(-c4ccc(OC)c(F)c4)cnc3cn2)c1`, 24.2 µM.
Under `CC(C)Oc1cccc(-c2cn3c(-c4ccc(N)cc4)cnc3cn2)c1` stands 21.3 µM; under `CC(C)c1cccc(-c2ccc3nnc(-c4cnc5[nH]ncc5c4)n3c2)c1`, over 25 µM.
The figure for `CC(C)Oc1cccc(-c2ccc3nnc(-c4ccc(F)cc4)n3c2)c1` is over 25 µM; for `COc1ccc(-c2nnc3ccc(-c4ccc(N5CCN(C)CC5)nc4)cn23)cc1OC` it is over 25 µM.
For the molecule `COc1cccc(-c2nnc3ccc(-c4cccc(OC(C)C)c4)cn23)n1`, the EC50 is 12.7 µM.
The figure for `CC(C)Oc1cccc(-c2ccc3nnc(-c4ccc([S@+](C)[O-])cc4)n3c2)c1` is over 25 µM.
The figure for `COc1cccc(-c2cn3c(-c4ccc5c(c4)CCO5)cnc3cn2)c1` is over 25 µM; for `COc1ccc(-c2nnc3ccc(-c4cccc(C(C)C)c4)cn23)c(OC)c1` it is 23.7 µM.
In turn, `COc1ccc(-c2cnc3cnc(-c4ccnc(OC)c4)cn23)cc1` displayed an EC50 of over 25 µM.
The figure for `COc1ccc(-c2nnc3ccc(-c4ccc5cn[nH]c5c4)cn23)cc1OC` is over 25 µM.
Molecule `CC(C)Oc1cccc(-c2cn3c(-c4ccc(CO)cc4)cnc3cn2)c1` returned an EC50 of 25 µM.
The figure for `CC(C)Oc1cccc(-c2cn3c(-c4ccc(S(N)(=O)=O)cc4)cnc3cn2)c1` is 25 µM; for `COc1ccc(-c2nnc3ccc(-c4ccc(O)cc4)cn23)cc1OC` it is over 25 µM; for `COc1ncc(-c2nnc3ccc(-c4cccc(C(C)C)c4)cn23)cn1` it is over 25 µM.
The figure for `COc1ccc(-c2cnc3cnc(-c4cccc(C#N)c4)cn23)cc1` is over 25 µM.
In turn, `CC(C)c1cccc(-c2ccc3nnc(-c4ccc(CO)cc4)n3c2)c1` registered an EC50 of over 25 µM.
Under `COc1ccc(-c2cnc3cnc(-c4ccccn4)cn23)cc1` stands over 25 µM; under `COc1cc(-c2nnc3ccc(-c4cccc(C(C)C)c4)cn23)ccn1`, over 25 µM.
The figure for `COc1ccc(-c2nnc3ccc(-c4ccc(F)cc4)cn23)cc1OC` is over 25 µM; for `CCOc1cccc(-c2ccc3nnc(-c4ccc(OC)c(OC)c4)n3c2)c1` it is over 25 µM; for `COc1ccc(-c2nnc3ccc(-c4cccc(OC(C)C)c4)cn23)cc1F` it is 25 µM.
Under `COc1ccc(-c2nnc3ccc(-c4cccnc4OC)cn23)cc1OC` stands over 25 µM; under `COc1ccc(-c2nnc3ccc(-c4cccc(CO)c4)cn23)cc1OC`, over 25 µM.
`COc1cccc(-c2nnc3ccc(-c4cccc(OC(C)C)c4)cn23)c1` came in with an EC50 of over 25 µM.
